Screens deposited in PubChem BioAssay by several laboratories.
In the library only some 2.7% were active in any assay of this set; here they are far more common.
PG9 binder: PG9 antibody binding by small molecule | AID 624416 | actives 0.43% (n = 360,000) | inhibition, % at 6.7 µM | TR-FRET gp120-PG9 antibody binding; in the data active means inhibition above about 8.5%
MC4R ag barr: activates human MC4R beta-arrestin recruitment | U2OS MC4R beta-arrestin complementation, luminescence; percent of melanotan II response, DMSO zero | AID 540308 | activation, % at 8.9 µM | P32245 | actives 0.98% (n = 360,000);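 active means activation above a per-plate cutoff, the mean activation of sample wells on that plate plus 3 SD, cut at about 8% in these data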
MC4R antagonist: human MC4R antagonism in cAMP assay. P32245. MC4R-expressing cells, MTII-stimulated cAMP, LANCE TR-FRET. inhibition, % at 6.5 µM. actives 0.48% (n = 360,000);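 active means inhibition above its plate's cutoff, the mean of tested wells on that plate plus 3 SD, cut at about 29% in these data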;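 further: 0% = Melanotan II alone and 100% = Melanotan II plus saturating MCL0020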
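Material: U2OS-MC4R stable cell line | Reagent: Melanotan II challenge after compound preincubation | Doses: One concentration, 6.5 µM nominal | Incubation: 30-min compound preincubation, 1-h Melanotan II challenge, 1-h detection, room temperature | Signal: TR-FRET cAMP assay | Replicates: One well per compound, no replicates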
NR2E3 ag-1: activates human photoreceptor nuclear receptor NR2E3 | inhibition of corepressor binding, % at 4.78 µM | GST-NR2E3/biotin-RetCOR TR-FRET, 1536-well | actives 0.12% (n = 320,000) | AID 2300 | Q9Y5X4;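 active means percent inhibition above the cutoff of mean plus 3 SD of all tested compounds, set per screening campaign, cut at about 20% in these data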;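 further: 0% = DMSO wells and 100% = biotin wells as full block of FRET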
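Material – GST-tagged NR2E3 plus biotinylated RetCOR corepressor · Quantity – NR2E3 fusion 1.35 nM · Times – 5 h incubation at 4 °C · Medium – pH 7.5 Tris-based buffer · Technique – TR-FRET, Eu(K)-anti-GST donor, streptavidin-D2 acceptor, ex 340, em 617/671 nm · Benchmarks – high control biotin, low control 0.6% DMSO · Format – 1536-well plates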
NR2E3 ag-2: human photoreceptor-specific nuclear receptor agonism. AID 602229. CHO-S Gal4-NCOR/VP16-NR2E3 two-hybrid, luciferase. Q9Y5X4. inhibition of corepressor binding, % at 3.98 µM. actives 0.35% (n = 360,000);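 active means inhibition above the mean of all tested compounds plus 3 SD, cut at about 70% in these data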;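 further: 0% = DMSO with NR2E3 transfected cells and 100% = cells lacking NR2E3 construct; higher means lower luciferase signal from less NR2E3 corepressor binding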
NR1D1 modulator: modulators of human Rev-erb alpha DNA binding. P20393. Rev-erbα–FITC-DNA binding, fluorescence polarization, 90 min. activity, % at 10 µM. actives 0.79% (n = 370,000). AID 1259318;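 active means activity above about 14%, limit read from the data; passing the limit was not always enough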;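 further: 0% = DMSO wells with 35 nM protein and 100% = DMSO wells with 750 nM protein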
NR2E3 agonist cf: NR2E3 (human) agonism, confirmation | shares compounds with NR2E3 ag-1 | cell-free NR2E3 corepressor release, TR-FRET, 5 h | activation (reported as inhibition), % at 3.98 µM | actives 39% (n = 360); in the data active means activation above about 20%
PPARg-NCOR2 ctr: PPARg-NCOR2 interaction agonism, NR2E3 counter-screen. shares compounds with NR2E3 ag-1. TR-FRET PPARg-NCOR2 coregulator interaction, biochemical. inhibition, % at 3.98 µM. actives 45% (n = 360); in the data active means inhibition above about 20%;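 further: 0% = DMSO vehicle and 100% = wells without protein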
cAMP nonselect: U2OS forskolin cAMP inhibition counter-screen | actives 26% (n = 1,600) | shares compounds with MC4R antagonist | inhibition, % at 6.5 µM | parental U2OS, LANCE TR-FRET;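 active means mean inhibition over triplicates above the low-control well mean plus 3 SD, set per campaign, cut at about 13% in these data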;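 further: signal is single emission at 671 nm which falls as cellular cAMP rises; 0% = forskolin-stimulated wells and 100% = buffer without forskolin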
MC4R cAMP antag: human MC4R cAMP antagonism confirmation. shares compounds with MC4R antagonist. MC4R-expressing cells, MTII-stimulated cAMP, TR-FRET. inhibition, % at 6.5 µM. actives 27% (n = 1,600). AID 602195; in the data active means inhibition above about 29%;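 further: 0% = agonist stimulated wells alone and 100% = agonist stimulated wells plus saturating reference antagonist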
PG9 binder conf: PG9 antibody binding, confirmed | AID 651571 | shares compounds with PG9 binder | actives 90% (n = 1,500) | inhibition, % at 6.7 µM | TR-FRET PG9 antibody binding, biochemical; in the data active means inhibition above about 9%
PGV04 counter: counter-screen for PG9 binders: binding control antibody PGV04. shares compounds with PG9 binder. TR-FRET PGV04 antibody-gp120 binding, biochemical. inhibition, % at 6.7 µM. actives 95% (n = 1,500); in the data active means inhibition above about 9.5%
PG9 binder DR: PG9 antibody binding, dose response; IC50, µM; TR-FRET PG9 antibody-gp120 binding inhibition; shares compounds with PG9 binder; 95 tested, under 10 active; in the data active means IC50 below about 10 µM
PGV04 binding DR: counter-screen for PG9 binders: binding to control antibody PGV04; shares compounds with PG9 binder; TR-FRET binding to control antibody PGV04; IC50, µM; actives 20% (n = 95); AID 651937
PG126 DR counter: PG126 binding, dose response counter-screen; shares compounds with PG9 binder; AID 651939; IC50, µM; actives 20% (n = 95); TR-FRET binding to antibody PG126, counterscreen
Starred values were filed as active, the others as inactive; i = inactive; / = not tested or not shown. Unless noted, no stated cut-off is given here; in the data, active means IC50 below about 9 µM; inactive means the rest.

SMILES	PG9 binder	MC4R ag barr	MC4R antagonist	NR2E3 ag-1	NR2E3 ag-2	NR1D1 modulator	NR2E3 agonist cf	PPARg-NCOR2 ctr	PG9 binder conf	PGV04 counter	others
O=c1oc2cc(O)c(Cl)cc2c2ccccc12	66*	-2	56*	52*	-11	-2	46*	48*	62*	82*	cAMP nonselect=41*;MC4R cAMP antag=64*
CCCCOc1ccc(/C(O)=C2/C(=O)C(=O)N(CCN(C)C)C2c2ccc(O)c(OC)c2)cc1 (centres undefined)	-1	0	13	2	-9	2	/	/	/	/
S=c1nc(COc2ccccc2)[nH]c2ccccc12	13*	1	13	31*	-85	12	5	13	9.2*	9.4*
O=C1CCCN1c1ccc(S(=O)(=O)NCc2ccc(F)cc2)cc1	-2	-1	8	5	-4	7	/	/	/	/
COc1ccc(NC(=O)CSc2nc(C)cc(C)n2)c([N+](=O)[O-])c1	-1	0	-1	3	-15	5	/	/	/	/
CC(=O)c1sccc1NC(=O)c1ccccc1C(=O)O	36*	0	72*	34*	-30	3	23*	18	39*	47*	cAMP nonselect=29*;MC4R cAMP antag=61*
N#Cc1c(-c2ccco2)nc(SCc2ccc(F)cc2)[nH]c1=O	33*	0	25	40*	27	-4	10	59*	33*	37*
CCCc1ccc(OCCNC(C)=O)cc1	-1	-2	-3	0	-11	0	/	/	/	/
COc1ccc(-c2[nH]ncc2CN(C)C(C)c2ccon2)c(OC)c1 (centres undefined)	-2	-1	6	4	-11	1	/	/	/	/
CCCCNC(=S)Nc1cccc2cnccc12	-3	0	22	-1	-4	3	/	/	/	/
Cc1cc(-c2ccc(Cl)cc2)c(C#N)c(N)n1	55*	0	-10	39*	-33	20	26*	26*	64*	80*
Cc1ccc(C(=O)C2=C(O)C(=O)N(Cc3cccnc3)C2c2ccc(OC(C)C)cc2)o1 (centres undefined)	35*	-2	1	22*	13	2	6	13	44*	50*
Cn1cc(Cl)c(-c2n[nH]c(=S)n2-c2ccccc2)n1	16*	-1	9	27*	-14	4	15	13	15*	17*
C=CCOC(=O)C1=C(C)N=c2s/c(=C3\C(=O)N(CC(=O)O)c4ccccc43)c(=O)n2C1c1ccc(OC)cc1 (centres undefined)	0	0	11	0	-1	-6	/	/	/	/
Cc1ccc(C(=O)C2=C(O)C(=O)N(Cc3cccnc3)C2c2ccc(Br)cc2)o1 (centres undefined)	18*	-3	26	21*	16	7	22*	18	29*	38*
COc1ccc(/C=C/C(=O)N2CCN(C)CC2)cc1S(=O)(=O)N1CCCCC1	-4	-2	5	-1	-28	-1	/	/	/	/
COc1ccc(-n2c(=S)[nH]c3c(oc4ccccc43)c2=O)cc1	26*	0	23	53*	-35	0	39*	38*	13*	12*	PG9 binder DR=>67;PGV04 binding DR=i;PG126 DR counter=i
Cc1ccc(C(=O)Nc2ccc(S(=O)(=O)N3CCOCC3)cc2)cc1	-1	0	-8	0	20	2	/	/	/	/
OCC1(Cc2ccccc2F)CCCN(CC2CCCCC2)C1 (centres undefined)	-1	1	11	1	-12	7	/	/	/	/
Cc1c(NC(=O)Nc2ccc(Cl)c(Cl)c2)c(=O)n(-c2ccccc2)n1C	1	3	14	2	6	-2	/	/	/	/
COc1ccccc1CNC(=O)C1Cc2cc(S(=O)(=O)N3CCCC3)ccc2N1C(C)=O (centres undefined)	-1	-3	-2	0	-3	0	/	/	/	/
CCOc1ccccc1N(CC(=O)Nc1cc(OC)ccc1OC)S(=O)(=O)c1ccccc1	-2	-1	12	/	21	5	/	/	/	/
COc1ccccc1-n1c(SCC(=O)Nc2ccc(C)cc2)nc(O)cc1=O	1	-2	23	0	-24	-3	/	/	/	/
Clc1ccccc1C=NNc1ccccn1	-2	3	-2	/	-88	2	/	/	/	/
S=c1nc(Cc2ccccc2)[nH]c2ccccc12	25*	1	9	23*	-7	14	-4	8	16*	13*	PG9 binder DR=>67;PGV04 binding DR=i;PG126 DR counter=i
CC(Sc1cnc2ccccc2n1)C(=O)O (centres undefined)	13*	-1	25	30*	-5	8	6	9	18*	23*
COc1cccc(CNC(=O)COC(=O)/C(C#N)=C/c2ccc(N(C)C)cc2)c1	21*	2	7	31*	-21	-3	36*	35*	36*	51*
CCCCOc1ccc(-c2c(C(=O)Nc3ccccc3)c(C)[nH]c(=S)c2C#N)cc1	60*	1	20	94*	-9	3	84*	71*	5	6
